In ChEMBL document CHEMBL5046221, “Identification of Pyrimidine-Based Lead Compounds for Understudied Kinases Implicated in Driving Neurodegeneration” (J Med Chem, 2022):

Key:
[1] = molecular target: T1, MAP/microtubule affinity-regulating kinase 4 (Homo sapiens, UniProt Q96L34); assay: Displacement of tracer K5 from NLuc fused MARK4 (unknown origin) expressed in HEK293 cells by NanoBRET assay; type: cell-based
T1 sequence (Q96L34 whole entry): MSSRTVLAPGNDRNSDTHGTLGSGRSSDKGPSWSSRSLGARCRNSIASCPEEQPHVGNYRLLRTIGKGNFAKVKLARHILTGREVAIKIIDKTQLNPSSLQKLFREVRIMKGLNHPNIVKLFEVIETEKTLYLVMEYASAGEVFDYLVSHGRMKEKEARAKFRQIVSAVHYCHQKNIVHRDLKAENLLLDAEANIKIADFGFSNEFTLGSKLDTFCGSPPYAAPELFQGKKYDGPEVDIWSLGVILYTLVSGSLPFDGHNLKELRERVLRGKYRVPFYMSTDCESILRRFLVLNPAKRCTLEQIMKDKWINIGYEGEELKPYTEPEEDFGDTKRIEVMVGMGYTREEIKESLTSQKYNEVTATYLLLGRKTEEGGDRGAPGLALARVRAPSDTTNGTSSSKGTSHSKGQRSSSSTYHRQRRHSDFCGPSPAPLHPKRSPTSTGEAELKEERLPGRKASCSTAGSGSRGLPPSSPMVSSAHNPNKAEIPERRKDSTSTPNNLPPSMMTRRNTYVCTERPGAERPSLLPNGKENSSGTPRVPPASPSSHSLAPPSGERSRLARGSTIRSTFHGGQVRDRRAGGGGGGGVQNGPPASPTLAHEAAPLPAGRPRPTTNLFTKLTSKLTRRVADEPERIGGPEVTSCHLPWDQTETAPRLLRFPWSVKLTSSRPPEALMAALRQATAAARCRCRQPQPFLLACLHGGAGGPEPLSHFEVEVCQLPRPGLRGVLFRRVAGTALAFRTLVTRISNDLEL

[2] = molecular target: T2, Serine/threonine-protein kinase TBK1 (Homo sapiens, UniProt Q9UHD2); assay: Displacement of tracer K5 from NLuc fused TBK1 (unknown origin) expressed in HEK293 cells by NanoBRET assay; type: cell-based
T2 sequence (Q9UHD2 whole entry): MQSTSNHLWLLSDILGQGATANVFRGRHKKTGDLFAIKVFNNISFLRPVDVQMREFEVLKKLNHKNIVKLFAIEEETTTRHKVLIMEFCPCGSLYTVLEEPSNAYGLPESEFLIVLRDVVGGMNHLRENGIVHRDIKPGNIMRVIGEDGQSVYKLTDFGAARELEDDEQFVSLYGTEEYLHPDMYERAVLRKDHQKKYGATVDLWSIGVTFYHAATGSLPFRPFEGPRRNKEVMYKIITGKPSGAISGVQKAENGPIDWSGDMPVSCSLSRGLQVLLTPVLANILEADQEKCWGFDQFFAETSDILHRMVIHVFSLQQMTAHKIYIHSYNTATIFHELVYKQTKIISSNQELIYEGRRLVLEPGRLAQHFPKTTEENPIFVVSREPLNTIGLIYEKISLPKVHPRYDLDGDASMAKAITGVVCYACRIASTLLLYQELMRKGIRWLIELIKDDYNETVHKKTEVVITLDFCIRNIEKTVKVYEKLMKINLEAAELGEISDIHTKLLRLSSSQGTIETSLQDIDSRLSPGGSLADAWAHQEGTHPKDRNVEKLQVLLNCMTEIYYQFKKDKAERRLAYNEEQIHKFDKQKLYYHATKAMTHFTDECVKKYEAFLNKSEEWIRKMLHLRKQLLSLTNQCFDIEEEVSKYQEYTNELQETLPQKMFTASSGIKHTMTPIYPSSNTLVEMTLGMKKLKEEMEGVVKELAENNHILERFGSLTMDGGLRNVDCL
Method in brief: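 HEK293 cells grown in DMEM with 10% FBS at 37 °C, 5% CO2. NanoBRET assay run in dose–response per manufacturer's protocol with tracer K-5 at 0.5 μM. SEM calculated for assays run more than once.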

[3] = Effective permeability in PBS at 7.4 incubated for 5 hrs by PAMPA analysis; type: ADME; settings: pH 7.4, 5 h
Method in brief: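 PAMPA: DMSO stocks were diluted in PBS pH 7.4 and placed in the donor compartment, with PBS pH 7.4 in the acceptor, for 5 h. Both compartments were quantified by CLND against a calibration curve, with background nitrogen correction. Effective permeability was calculated from donor and acceptor concentrations using measured rather than assumed solubility.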

[4] = molecular target: T3, Myosin light chain kinase 2, skeletal/cardiac muscle (Homo sapiens, UniProt Q9H1R3); assay: Inhibition of full length recombinant human MYLK2 using KKLNRTLSFAEPG as substrate incubated for 40 mins in presence of [gamma-33P-ATP] by radiometric scintillation assay
T3 sequence (Q9H1R3 whole entry): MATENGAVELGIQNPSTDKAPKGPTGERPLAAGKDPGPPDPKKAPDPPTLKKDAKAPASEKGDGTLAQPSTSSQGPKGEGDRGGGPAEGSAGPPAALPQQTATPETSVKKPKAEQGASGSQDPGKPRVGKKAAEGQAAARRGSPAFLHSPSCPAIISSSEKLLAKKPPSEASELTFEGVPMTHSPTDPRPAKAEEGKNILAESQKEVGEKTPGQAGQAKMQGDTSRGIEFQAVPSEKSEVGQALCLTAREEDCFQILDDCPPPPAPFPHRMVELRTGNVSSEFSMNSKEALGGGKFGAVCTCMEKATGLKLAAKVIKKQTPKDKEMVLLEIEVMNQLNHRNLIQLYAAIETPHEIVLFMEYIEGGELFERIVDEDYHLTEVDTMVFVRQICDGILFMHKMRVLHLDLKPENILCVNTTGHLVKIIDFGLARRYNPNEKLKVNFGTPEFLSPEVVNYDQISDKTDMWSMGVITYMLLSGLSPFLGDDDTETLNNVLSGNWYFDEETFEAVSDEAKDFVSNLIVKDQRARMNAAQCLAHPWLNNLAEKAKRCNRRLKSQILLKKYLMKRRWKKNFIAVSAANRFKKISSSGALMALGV
Method in brief: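 Eurofins radiometric enzymatic assay with ATP at Km for each kinase. IC50 was derived from a 9-point dose–response curve run in duplicate.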

[5] = Kinetic solubility of compound in PBS at pH 7.4 incubated for 24 hrs by chemiluminscent nitrogen detection method; type: physicochemical; settings: buffer, pH 7.4, 24 h
Method in brief: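 Filtrates were quantified by total chemiluminescent nitrogen determination against a calibration curve, with correction for background nitrogen from DMSO and medium.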

[6] = molecular target: MAP/microtubule affinity-regulating kinase 3 (Homo sapiens, UniProt P27448); assay: Displacement of tracer K9 from NLuc fused MARK3 (unknown origin) expressed in HEK293 cells by NanoBRET assay; type: cell-based
Sequence of MAP/microtubule affinity-regulating kinase 3 (P27448 whole entry, the tested form may be a part): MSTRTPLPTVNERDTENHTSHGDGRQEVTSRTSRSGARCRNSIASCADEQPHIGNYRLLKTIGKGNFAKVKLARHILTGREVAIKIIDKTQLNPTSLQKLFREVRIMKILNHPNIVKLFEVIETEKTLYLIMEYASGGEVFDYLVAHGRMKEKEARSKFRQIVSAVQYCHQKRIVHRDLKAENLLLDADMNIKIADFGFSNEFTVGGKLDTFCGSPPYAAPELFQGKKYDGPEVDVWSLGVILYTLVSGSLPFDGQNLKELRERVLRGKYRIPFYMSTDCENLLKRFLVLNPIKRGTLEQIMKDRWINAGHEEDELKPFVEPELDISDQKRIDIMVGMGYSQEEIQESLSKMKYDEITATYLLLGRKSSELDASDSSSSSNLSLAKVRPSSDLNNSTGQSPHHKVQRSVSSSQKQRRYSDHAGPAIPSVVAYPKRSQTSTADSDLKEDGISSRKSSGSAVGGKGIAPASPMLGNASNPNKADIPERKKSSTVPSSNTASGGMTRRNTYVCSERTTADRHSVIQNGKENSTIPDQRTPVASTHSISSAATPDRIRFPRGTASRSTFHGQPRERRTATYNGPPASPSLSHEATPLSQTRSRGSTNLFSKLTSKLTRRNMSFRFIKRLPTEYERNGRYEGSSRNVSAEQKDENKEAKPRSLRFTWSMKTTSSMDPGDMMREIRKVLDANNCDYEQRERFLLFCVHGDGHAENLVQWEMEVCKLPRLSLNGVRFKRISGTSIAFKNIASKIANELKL

[7] = molecular target: T3, Myosin light chain kinase 2, skeletal/cardiac muscle; assay: Inhibition of NanoLuc-fused MYLK2 (unknown origin) expressed in HEK293 cells incubated for 2 hrs by NanoBRET assay; type: cell-based
Method in brief: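 Cellular NanoBRET target-engagement assays were run by Carna Biosciences to the manufacturer's protocol. Dose–response was in singlicate, with compounds tested at concentrations up to 10 μM.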

[8] = molecular target: T4, Serine/threonine-protein kinase 17A (Homo sapiens, UniProt Q9UEE5); assay: Displacement of tracer K9 from NLuc fused DRAK1 (unknown origin) expressed in HEK293 cells by NanoBRET assay; type: cell-based
T4 sequence (Q9UEE5 whole entry): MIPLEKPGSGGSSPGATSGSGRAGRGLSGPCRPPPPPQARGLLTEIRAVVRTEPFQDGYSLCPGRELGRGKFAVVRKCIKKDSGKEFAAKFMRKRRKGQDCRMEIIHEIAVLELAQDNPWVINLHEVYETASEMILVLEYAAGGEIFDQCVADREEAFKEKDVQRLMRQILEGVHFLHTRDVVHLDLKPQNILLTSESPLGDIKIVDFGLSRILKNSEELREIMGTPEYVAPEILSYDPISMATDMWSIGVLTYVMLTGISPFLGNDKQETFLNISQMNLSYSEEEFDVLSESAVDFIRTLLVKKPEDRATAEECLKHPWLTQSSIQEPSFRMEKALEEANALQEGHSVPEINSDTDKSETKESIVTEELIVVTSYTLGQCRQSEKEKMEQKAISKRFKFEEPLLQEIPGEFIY

[9] = molecular target: T5, Serine/threonine-protein kinase 17B (Homo sapiens) (UniProt O94768); assay: Inhibition of full length recombinant human DRAK2 using KKRPQRRYSNVF as substrate at 1 uM incubated for 120 mins in presence of [gamma-33P-ATP] by radiometric scintillation assay relative to control
T5 sequence (whole entry): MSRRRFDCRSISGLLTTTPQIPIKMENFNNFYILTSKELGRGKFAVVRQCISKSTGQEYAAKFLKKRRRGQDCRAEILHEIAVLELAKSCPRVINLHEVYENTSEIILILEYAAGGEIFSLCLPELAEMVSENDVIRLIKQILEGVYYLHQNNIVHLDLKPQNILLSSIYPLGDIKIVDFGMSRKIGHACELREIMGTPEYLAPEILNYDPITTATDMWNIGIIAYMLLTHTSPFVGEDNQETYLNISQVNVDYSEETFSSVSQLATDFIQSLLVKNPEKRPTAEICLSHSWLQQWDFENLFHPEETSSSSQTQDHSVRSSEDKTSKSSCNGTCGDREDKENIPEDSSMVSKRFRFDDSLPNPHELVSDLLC
Method in brief: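 Eurofins radiometric kinase assay with ATP at Km for each kinase. Compound was tested at a single 1 μM concentration in duplicate, and the result is reported as percent of control.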

- IC50 [1]: > 10 µM
- IC50 [2]: > 10 µM
- Peff [3]: 6.23 10^-8cm/s
- IC50 [4]: 0.479 µM
- Kinetic solubility [5]: 177 µM
- IC50 [6]: > 10 µM
- IC50 [7]: 3.67 µM
- IC50 [8]: > 10 µM
- % control [9]: 91%
SMILES: Cc1nn(CC(F)(F)F)cc1Nc1nccc(NCCc2cnc[nH]2)n1
